Eight compounds from ChEMBL document CHEMBL3621200, “Toward the discovery of dual HCMV-VZV inhibitors: Synthesis, structure activity relationship analysis, and cytotoxicity studies of long chained 2-uracil-3-yl-N-(4-phenoxyphenyl)acetamides” (Bioorg Med Chem, 2015) can be followed below.

One data set relates to Influenza B virus. Put plainly: Antiviral activity against Influenza B virus. Format: functional, organism-based. An outline of the steps: (§1)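 Confluent cell monolayers (HEL, Vero, HeLa or MDCK) in 96-well plates were infected with 100 CCID50 of virus in the presence of varying compound concentrations. Cytopathicity was scored once it reached completion in untreated infected controls.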

For the next data set, the system named is Punta Toro virus. The data set is described as follows: Antiviral activity against Punta Toro virus. The data set is classed as functional, organism-based.
The next data set deals with Vaccinia virus. Put plainly: Antiviral activity against Vaccinia virus Lederle. The settings on record: Orthopoxvirus vaccinia. The data set is classed as functional, organism-based. An outline of the steps:
as §1

For data set [1], the system named is Vesicular stomatitis virus. Put plainly: Antiviral activity against Vesicular stomatitis virus. Format: functional, organism-based. The procedure, abridged:
as §1

A further data set concerns Feline coronavirus. Put plainly: Antiviral activity against Feline coronavirus. The data set is classed as functional, organism-based.
The next data set has as its system Sindbis virus. The data set is described as follows: Antiviral activity against Sindbis virus. The data set is classed as functional, organism-based.
The subject of data set [2] is Mammalian orthoreovirus 1. Put plainly: Antiviral activity against Reovirus 1. Format: functional.
The next data set deals with Coxsackievirus B4. The data set is described as follows: Antiviral activity against Human coxsackievirus B4. Format: functional, organism-based.
Data set [3] has as its system Human herpesvirus 2 strain G. The data set is described as follows: Antiviral activity against HSV2 G Lyons. The data set is classed as functional, organism-based.
Data set [4] relates to Human betaherpesvirus 5. The data set is described as follows: Antiviral activity against human cytomegalovirus Davis infected in HEL cells assessed as reduction in viral plaque formation. Format: functional, organism-based. The following applies: Human betaherpesvirus 5, Davis. The procedure, abridged:
(§2)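 Confluent HEL fibroblasts were infected with 100 PFU of HCMV in the presence of varying compound concentrations. Plaques were counted once plaque formation was complete in untreated infected controls.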

A short description of data set [5]: Cytotoxicity against Varicella zoster virus infected HEL cells assessed as alteration of cell morphology incubated for 3 days by microscopy. Format: cell-based. The settings on record: human, HEL cells infected with Varicella zoster virus. The procedure, abridged:
(§3)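 Cytotoxicity was given as the minimum cytotoxic concentration (MCC): the compound concentration causing a microscopically detectable change in HEL cell morphology.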

Another data set deals with Human respirovirus 3. Put plainly: Antiviral activity against Parainfluenza 3 virus. Format: functional, organism-based.
The test system of data set [6] is HEL. The data set is described as follows: Cytotoxicity against human cytomegalovirus infected HEL cells assessed as cell growth inhibition incubated for 3 days by coulter counter method. Format: cell-based. The settings on record: 72 h. An outline of the steps:
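HEL cells were seeded at 5 × 10^3 cells/well and left to adhere and proliferate for 24 h, then compound-containing medium was added. After 3 days at 37 °C, cells were counted with a Coulter counter.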

Another data set relates to Human alphaherpesvirus 1. The data set is described as follows: Antiviral activity against HSV1 KOS. Format: functional, organism-based. An outline of the steps: (§4)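 Confluent cell monolayers in 96-well plates were inoculated with 100 CCID50 of virus together with varying compound concentrations. Cytopathicity was scored once it reached completion in untreated infected controls.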

A further data set has as its system Influenza A virus H3N2. The data set is described as follows: Antiviral activity against Influenza A virus H3N2. The data set is classed as functional, organism-based. The procedure, abridged: as §1
The test system of a further data set is Influenza A virus. The data set is described as follows: Antiviral activity against Influenza A virus H1N1. Format: functional, organism-based. An outline of the steps: as §1
Data set [7] relates to HEL. Put plainly: Cytotoxicity against Varicella zoster virus infected HEL cells assessed as cell growth inhibition incubated for 3 days by coulter counter method. The settings on record: human, 72 h.
Data set [8] concerns Human immunodeficiency virus 1. The data set is described as follows: Antiviral activity against HIV1 3B infected in human CEM cells assessed as reduction in virus- induced cytopathicity incubated for 4 to 5 days by microscopy based virus syncytium formation assay. Format: functional, organism-based. The settings on record: CCRF-CEM. An outline of the steps:
(§5)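 CEM cells at ~3 × 10^5 cells/mL, infected with 100 CCID50 of HIV per mL in the presence of compound dilutions. Incubated 4–5 days at 37 °C in humidified CO2. Syncytium (giant cell) formation scored by microscopy.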
In general terms: Damage to the host cells serves as the signal in cytopathic effect assays.

For the next data set, the system named is Human alphaherpesvirus 2. The data set is described as follows: Antiviral activity against HSV2 Lyons. The data set is classed as functional, organism-based. The procedure, abridged: as §4
The nature of data set [9]: Cytotoxicity against human cytomegalovirus infected HEL cells assessed as alteration of cell morphology incubated for 3 days by microscopy. The data set is classed as cell-based. The following applies: HEL cells infected with human cytomegalovirus. An outline of the steps: as §3
Data set [10] concerns Human immunodeficiency virus 2. The data set is described as follows: Antiviral activity against HIV2 ROD infected in human CEM cells assessed as reduction in virus- induced cytopathicity incubated for 4 to 5 days by microscopy based virus syncytium formation assay. The settings on record: ISOLATE ROD, CCRF-CEM. Format: functional, organism-based. The procedure, abridged:
as §5

Data set [11] deals with Human betaherpesvirus 5. The data set is described as follows: Antiviral activity against human cytomegalovirus AD169 infected in HEL cells assessed as reduction in viral plaque formation. The data set is classed as functional, organism-based. The settings on record: Human betaherpesvirus 5, AD169, HEL. An outline of the steps:
as §2

Molecules are shown by their SMILES. Calls of active or inactive are those of the source. The rule behind the calls is not given here.

The term EC50 denotes the concentration that produces a half-maximal response. Broadly, the CC50 is the concentration at which the toxic effect on the cells reaches its halfway point. With `O=C(Cn1c(=O)ccn(CCCOc2ccc(Br)cc2)c1=O)Nc1ccc(Oc2ccccc2)cc1`, the inhibition entry (with Influenza B virus; in the data set with Punta Toro virus; with Vaccinia virus; in data set [1]; in the data set with Feline coronavirus; in the data set on Sindbis virus) was “inactive” throughout. The inhibition entry (in [2]; in the data set with Coxsackievirus B4; in data set [3]; in the data set with Human respirovirus 3; in the data set on Human alphaherpesvirus 1; in the data set with Influenza A virus H3N2) was “inactive” throughout. Moreover, the inhibition entry (with Influenza A virus; in data set [8]; in the data set on Human alphaherpesvirus 2; in [10]) was “inactive” in each case. For the same compound, the EC50 in the data set on Human betaherpesvirus 5 [4] was 3.9 µM. Further, the MCC at 72 h in data set [5] and in [9] was at least 100 µM throughout. The CC50 in the data set on HEL [6] and with HEL [7] was 15.2 µM in each case.
For the compound `O=C(Cn1c(=O)ccn(CCCCCCOc2ccc(Br)cc2)c1=O)Nc1ccc(Oc2ccccc2)cc1`, the inhibition entry (in the data set with Influenza B virus; in the data set with Punta Toro virus; with Vaccinia virus; in data set [1]; with Feline coronavirus; with Sindbis virus) was “inactive” each time. Besides, the inhibition result (in data set [2]; in the data set with Coxsackievirus B4; in data set [3]; with Human respirovirus 3; with Human alphaherpesvirus 1; in the data set with Influenza A virus H3N2) was “inactive” each time. Further, the inhibition entry (in the data set with Influenza A virus; in data set [8]; in the data set on Human alphaherpesvirus 2; in data set [10]) was “inactive” each time. In addition, the values for the EC50 with Human betaherpesvirus 5 [11] and with Human betaherpesvirus 5 [4] were 0.29 µM and 0.2 µM, respectively. Besides, the MCC at 72 h in data set [5] and in data set [9] was 4 µM in each case. For the same compound, the CC50 in the data set on HEL [6] and with HEL [7] was 11.7 µM each time.
As to `O=C(Cn1c(=O)ccn(CCCCCCCCOc2ccc(Br)cc2)c1=O)Nc1ccc(Oc2ccccc2)cc1`, the inhibition result (in the data set on Influenza B virus; in the data set on Punta Toro virus; in the data set with Vaccinia virus; in data set [1]; in the data set with Feline coronavirus; in the data set on Sindbis virus) was “inactive” each time. Also, the inhibition entry (in data set [2]; with Coxsackievirus B4; in data set [3]; in the data set on Human respirovirus 3; in the data set with Human alphaherpesvirus 1; in the data set with Influenza A virus H3N2) was “inactive” each time. Further, the inhibition entry (in the data set on Influenza A virus; in data set [8]; with Human alphaherpesvirus 2; in data set [10]) was “inactive” in each case. Further, the EC50 in the data set with Human betaherpesvirus 5 [11] and in the data set with Human betaherpesvirus 5 [4] was under 0.032 µM in each case. For the same compound, the MCC at 72 h in data set [5] was 0.8 µM; in [9] it was at least 0.16 µM. Besides, the CC50 in the data set on HEL [7] turned out to be 11.7 µM.
As for `CN(C(=O)Cn1c(=O)ccn(CCCCCOc2ccc(Br)cc2)c1=O)c1ccc(Oc2ccccc2)cc1`, the inhibition entry (in the data set with Influenza B virus; in the data set on Punta Toro virus; in the data set on Vaccinia virus; in data set [1]; in the data set with Feline coronavirus; with Sindbis virus) was “inactive” in each case. The inhibition result (in data set [2]; in the data set with Coxsackievirus B4; in data set [3]; with Human respirovirus 3; in the data set with Human alphaherpesvirus 1; with Influenza A virus H3N2) was “inactive” throughout. The inhibition entry (with Influenza A virus; in data set [8]; in the data set with Human alphaherpesvirus 2; in [10]) was “inactive” throughout. Besides, the EC50 in the data set on Human betaherpesvirus 5 [11] stood at 0.98 µM; in the data set on Human betaherpesvirus 5 [4], 1.29 µM. Besides, the MCC at 72 h was at least 100 µM in data set [5] and at least 4 µM in [9]. Further, the values for the CC50 in the data set on HEL [6] and in the data set on HEL [7] were 6.1 µM and 6 µM, respectively.
Consider `O=C(Cn1c(=O)ccn(CCCCOc2ccc(Br)cc2)c1=O)Nc1ccc(Oc2ccccc2)cc1`, for which the inhibition result (with Influenza B virus; in the data set on Punta Toro virus; with Vaccinia virus; in data set [1]; in the data set on Feline coronavirus; in the data set on Sindbis virus) was “inactive” in each case. In addition, the inhibition result (in [2]; in the data set with Coxsackievirus B4; in data set [3]; in the data set on Human respirovirus 3; with Human alphaherpesvirus 1; with Influenza A virus H3N2) was “inactive” in each case. The inhibition result (in the data set on Influenza A virus; in [8]; with Human alphaherpesvirus 2; in data set [10]) was “inactive” throughout. Also, the EC50 in the data set on Human betaherpesvirus 5 [11] came to 1.79 µM; in the data set with Human betaherpesvirus 5 [4], 1.64 µM. Besides, the MCC at 72 h in data set [5] is over 100 µM; in data set [9] it was at least 20 µM. Also, the CC50 with HEL [6] and in the data set on HEL [7] was 7.7 µM throughout.
Take `O=c1[nH]c(=O)n([C@H]2C[C@H](O)[C@@H](CO)O2)cc1/C=C/Br` [BRIVUDINE]: the MCC at 72 h in data set [5] is over 300 µM. In the data set with HEL [7], the CC50 was at least 79.3 µM.
For `O=C(Cn1c(=O)ccn(CCCCCOc2ccc(Br)cc2)c1=O)Nc1ccc(C(=O)c2ccccc2)cc1`, the inhibition entry (in the data set on Influenza B virus; with Punta Toro virus; with Vaccinia virus; in data set [1]; in the data set on Feline coronavirus; with Sindbis virus) was “inactive” each time. Moreover, the inhibition result (in data set [2]; in the data set on Coxsackievirus B4; in data set [3]; with Human respirovirus 3; in the data set with Human alphaherpesvirus 1; in the data set with Influenza A virus H3N2) was “inactive” each time. Further, the inhibition entry (in the data set on Influenza A virus; in [8]; with Human alphaherpesvirus 2; in [10]) was “inactive” in each case. For the same compound, the EC50 was 1.79 µM with Human betaherpesvirus 5 [11] and 1.64 µM in the data set on Human betaherpesvirus 5 [4]. Moreover, the MCC at 72 h in [5] is over 100 µM; in [9] it was at least 20 µM. For the same compound, the CC50 in the data set on HEL [6] was 5.8 µM.
For `O=C(Cn1c(=O)ccn(CCCCCOc2ccc(-c3ccccc3)cc2)c1=O)Nc1ccc(Oc2ccccc2)cc1`, the inhibition result (with Influenza B virus; in the data set on Punta Toro virus; in the data set with Vaccinia virus; in [1]; in the data set on Feline coronavirus; in the data set on Sindbis virus) was “inactive” in each case. Also, the inhibition entry (in data set [2]; in the data set with Coxsackievirus B4; in data set [3]; in the data set on Human respirovirus 3; in the data set with Human alphaherpesvirus 1; with Influenza A virus H3N2) was “inactive” each time. Further, the inhibition entry (in the data set on Influenza A virus; in [8]; in the data set with Human alphaherpesvirus 2; in [10]) was “inactive” in each case. Further, the EC50 in the data set with Human betaherpesvirus 5 [11] was 0.51 µM; in the data set with Human betaherpesvirus 5 [4], 1.04 µM. The MCC at 72 h amounted to 100 µM in data set [5] and 20 µM in [9]. The CC50 with HEL [6] was 2.8 µM.
